Measurements from ChEMBL document CHEMBL1287651, “Synthesis and in vitro antibacterial activity of fluoroquinolone derivatives containing 3-(N'-alkoxycarbamimidoyl)-4-(alkoxyimino) pyrrolidines” (2010).
Converted amounts (≈) assume the structure as drawn.

Columns and labels:
Assay type in all cases: functional
[1] = system: Staphylococcus aureus; assay: Antibacterial activity against Staphylococcus aureus ATCC […] after 18 to 24 hrs by twofold serial dilution method
Method in brief: (§1)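 MIC determined by the standard twofold serial dilution method on agar media, screening against Gram-positive and Gram-negative strains. Levofloxacin and gemifloxacin were run alongside as reference drugs.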

[2] = system: Staphylococcus aureus; assay: Antibacterial activity against methicillin-resistant Staphylococcus aureus 08-1 after 18 to 24 hrs by twofold serial dilution method
Method in brief: (§2)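 Standard twofold serial agar dilution method on agar media for MIC determination. Screened against representative Gram-positive and Gram-negative strains. Levofloxacin and GMFX served as control drugs.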

[3] = system: Staphylococcus aureus; assay: Antibacterial activity against methicillin-sensitive Staphylococcus aureus 08-2 after 18 to 24 hrs by twofold serial dilution method; method in brief: as §2
[4] = system: Staphylococcus epidermidis; assay: Antibacterial activity against methicillin-resistant Staphylococcus epidermidis 09-2 after 18 to 24 hrs by twofold serial dilution method; method in brief: as §2
[5] = system: Staphylococcus epidermidis; assay: Antibacterial activity against methicillin-resistant Staphylococcus epidermidis 09-3 after 18 to 24 hrs by twofold serial dilution method; method in brief: as §2
[6] = system: Staphylococcus epidermidis; assay: Antibacterial activity against methicillin-resistant Staphylococcus epidermidis 09-4 after 18 to 24 hrs by twofold serial dilution method; method in brief: as §2
[7] = system: Staphylococcus epidermidis; assay: Antibacterial activity against methicillin-sensitive Staphylococcus epidermidis 09-3 after 18 to 24 hrs by twofold serial dilution method; method in brief: as §2
[8] = system: Staphylococcus epidermidis; assay: Antibacterial activity against methicillin-sensitive Staphylococcus epidermidis 09-6 after 18 to 24 hrs by twofold serial dilution method; method in brief: as §2
[9] = system: Streptococcus pneumoniae; assay: Antibacterial activity against Streptococcus pneumoniae 08-2 after 18 to 24 hrs by twofold serial dilution method; method in brief: as §1
[10] = system: Streptococcus pneumoniae; assay: Antibacterial activity against Streptococcus pneumoniae 08-4 after 18 to 24 hrs by twofold serial dilution method; method in brief: as §1
[11] = system: Enterococcus faecium; assay: Antibacterial activity against Enterococcus faecium 08-2 after 18 to 24 hrs by twofold serial dilution method; method in brief: as §1
[12] = system: Enterococcus faecium; assay: Antibacterial activity against Enterococcus faecium 08-7 after 18 to 24 hrs by twofold serial dilution method; method in brief: as §1
[13] = system: Enterococcus faecalis; assay: Antibacterial activity against Enterococcus faecalis 08-10 after 18 to 24 hrs by twofold serial dilution method; method in brief: as §1
[14] = system: Enterococcus faecalis; assay: Antibacterial activity against Enterococcus faecalis 08-12 after 18 to 24 hrs by twofold serial dilution method; method in brief: as §1
[15] = system: Escherichia coli; assay: Antibacterial activity against Escherichia coli ATCC 25922 after 18 to 24 hrs by twofold serial dilution method; method in brief: as §1
[16] = system: Escherichia coli; assay: Antibacterial activity against Escherichia coli 08-21 after 18 to 24 hrs by twofold serial dilution method; method in brief: as §1
[17] = system: Escherichia coli; assay: Antibacterial activity against Escherichia coli 08-22 after 18 to 24 hrs by twofold serial dilution method; method in brief: as §1
[18] = system: Klebsiella pneumoniae; assay: Antibacterial activity against Klebsiella pneumoniae 09-21 after 18 to 24 hrs by twofold serial dilution method; method in brief: as §1
[19] = system: Klebsiella pneumoniae; assay: Antibacterial activity against Klebsiella pneumoniae 09-22 after 18 to 24 hrs by twofold serial dilution method; method in brief: as §1
[20] = system: Klebsiella pneumoniae; assay: Antibacterial activity against Klebsiella pneumoniae 09-23 after 18 to 24 hrs by twofold serial dilution method; method in brief: as §1
[21] = system: Pseudomonas aeruginosa; assay: Antibacterial activity against Pseudomonas aeruginosa ATCC 27853 after 18 to 24 hrs by twofold serial dilution method; method in brief: as §1
[22] = system: Pseudomonas aeruginosa; assay: Antibacterial activity against Pseudomonas aeruginosa 09-32 after 18 to 24 hrs by twofold serial dilution method; method in brief: as §1
[23] = system: Pseudomonas aeruginosa; assay: Antibacterial activity against Pseudomonas aeruginosa 09-33 after 18 to 24 hrs by twofold serial dilution method; method in brief: as §1
[24] = system: Pseudomonas aeruginosa; assay: Antibacterial activity against Pseudomonas aeruginosa 09-34 after 18 to 24 hrs by twofold serial dilution method; method in brief: as §1
[25] = system: Pseudomonas aeruginosa; assay: Antibacterial activity against Pseudomonas aeruginosa 09-35 after 18 to 24 hrs by twofold serial dilution method; method in brief: as §1

CO/N=C1\CN(c2c(F)cc3c(=O)c(C(=O)O)cn(C4CC4)c3c2OC)CC1/C(N)=N\OC (stereo not given)
MIC [1]: 0.125 mg/L (≈ 0.271 µM)
MIC [2]: 0.25 mg/L (≈ 0.542 µM)
MIC [3]: 0.125 mg/L (≈ 0.271 µM)
MIC [4]: 0.25 mg/L (≈ 0.542 µM)
MIC [5]: 0.25 mg/L (≈ 0.542 µM)
MIC [6]: 0.25 mg/L (≈ 0.542 µM)
MIC [7]: 0.125 mg/L (≈ 0.271 µM)
MIC [8]: 0.25 mg/L (≈ 0.542 µM)
MIC [9]: 8 mg/L (≈ 17.3 µM)
MIC [10]: 0.25 mg/L (≈ 0.542 µM)
MIC [11]: > 128 mg/L
MIC [12]: > 128 mg/L
MIC [13]: > 128 mg/L
MIC [14]: > 128 mg/L
MIC [15]: 128 mg/L (≈ 277 µM)
MIC [16]: > 128 mg/L
MIC [17]: > 128 mg/L
MIC [18]: > 128 mg/L
MIC [19]: 2 mg/L (≈ 4.33 µM)
MIC [20]: > 128 mg/L
MIC [21]: 64 mg/L (≈ 139 µM)
MIC [22]: 128 mg/L (≈ 277 µM)
MIC [23]: > 128 mg/L
MIC [24]: > 128 mg/L
MIC [25]: 128 mg/L (≈ 277 µM)

CCO/N=C1\CN(c2c(F)cc3c(=O)c(C(=O)O)cn(C4CC4)c3c2F)CC1/C(N)=N\OC (stereo not given)
MIC [1]: 0.125 mg/L (≈ 0.27 µM)
MIC [2]: 0.25 mg/L (≈ 0.539 µM)
MIC [3]: 0.125 mg/L (≈ 0.27 µM)
MIC [4]: 0.25 mg/L (≈ 0.539 µM)
MIC [5]: 0.125 mg/L (≈ 0.27 µM)
MIC [6]: 0.5 mg/L (≈ 1.08 µM)
MIC [7]: 0.25 mg/L (≈ 0.539 µM)
MIC [8]: 0.25 mg/L (≈ 0.539 µM)
MIC [9]: 32 mg/L (≈ 69 µM)
MIC [10]: 0.25 mg/L (≈ 0.539 µM)
MIC [11]: > 128 mg/L
MIC [12]: 0.25 mg/L (≈ 0.539 µM)
MIC [13]: 32 mg/L (≈ 69 µM)
MIC [14]: > 128 mg/L
MIC [15]: 64 mg/L (≈ 138 µM)
MIC [16]: > 128 mg/L
MIC [17]: > 128 mg/L
MIC [18]: > 128 mg/L
MIC [19]: 0.25 mg/L (≈ 0.539 µM)
MIC [20]: > 128 mg/L
MIC [21]: 8 mg/L (≈ 17.3 µM)
MIC [22]: 16 mg/L (≈ 34.5 µM)
MIC [23]: > 128 mg/L
MIC [24]: > 128 mg/L
MIC [25]: 16 mg/L (≈ 34.5 µM)

CO/N=C1\CN(c2c(F)cc3c(=O)c(C(=O)O)cn4c3c2OC[C@@H]4C)CC1/C(N)=N\OC (stereo not given in full)
MIC [1]: 0.125 mg/L (≈ 0.279 µM)
MIC [2]: 0.25 mg/L (≈ 0.559 µM)
MIC [3]: 0.25 mg/L (≈ 0.559 µM)
MIC [4]: 0.25 mg/L (≈ 0.559 µM)
MIC [5]: 0.25 mg/L (≈ 0.559 µM)
MIC [6]: 0.25 mg/L (≈ 0.559 µM)
MIC [7]: 0.25 mg/L (≈ 0.559 µM)
MIC [8]: 0.25 mg/L (≈ 0.559 µM)
MIC [9]: 16 mg/L (≈ 35.8 µM)
MIC [10]: 0.25 mg/L (≈ 0.559 µM)
MIC [11]: 128 mg/L (≈ 286 µM)
MIC [12]: 128 mg/L (≈ 286 µM)
MIC [13]: > 128 mg/L
MIC [14]: > 128 mg/L
MIC [15]: 128 mg/L (≈ 286 µM)
MIC [16]: > 128 mg/L
MIC [17]: > 128 mg/L
MIC [18]: > 128 mg/L
MIC [19]: 0.5 mg/L (≈ 1.12 µM)
MIC [20]: > 128 mg/L
MIC [21]: 4 mg/L (≈ 8.94 µM)
MIC [22]: 8 mg/L (≈ 17.9 µM)
MIC [23]: > 128 mg/L
MIC [24]: > 128 mg/L
MIC [25]: 8 mg/L (≈ 17.9 µM)

CCO/N=C1\CN(c2c(F)cc3c(=O)c(C(=O)O)cn(CC)c3c2F)CC1/C(N)=N\O (stereo not given)
MIC [1]: 1 mg/L (≈ 2.29 µM)
MIC [2]: 1 mg/L (≈ 2.29 µM)
MIC [3]: 1 mg/L (≈ 2.29 µM)
MIC [4]: 1 mg/L (≈ 2.29 µM)
MIC [5]: 0.25 mg/L (≈ 0.572 µM)
MIC [6]: 1 mg/L (≈ 2.29 µM)
MIC [7]: 0.125 mg/L (≈ 0.286 µM)
MIC [8]: 0.125 mg/L (≈ 0.286 µM)
MIC [9]: 16 mg/L (≈ 36.6 µM)
MIC [10]: > 128 mg/L
MIC [11]: > 128 mg/L
MIC [12]: > 128 mg/L
MIC [13]: > 128 mg/L
MIC [14]: > 128 mg/L
MIC [15]: > 128 mg/L
MIC [16]: > 128 mg/L
MIC [17]: 16 mg/L (≈ 36.6 µM)
MIC [18]: > 128 mg/L
MIC [19]: > 128 mg/L
MIC [20]: > 128 mg/L
MIC [21]: > 128 mg/L
MIC [22]: > 128 mg/L
MIC [23]: > 128 mg/L
MIC [24]: > 128 mg/L
MIC [25]: > 128 mg/L

CCO/N=C1\CN(c2nc3c(cc2F)c(=O)c(C(=O)O)cn3C2CC2)CC1/C(N)=N\OC (stereo not given)
MIC [1]: 0.5 mg/L (≈ 1.12 µM)
MIC [2]: 0.25 mg/L (≈ 0.56 µM)
MIC [3]: 0.25 mg/L (≈ 0.56 µM)
MIC [4]: 128 mg/L (≈ 287 µM)
MIC [5]: 0.125 mg/L (≈ 0.28 µM)
MIC [6]: 0.25 mg/L (≈ 0.56 µM)
MIC [7]: 0.25 mg/L (≈ 0.56 µM)
MIC [8]: 0.25 mg/L (≈ 0.56 µM)
MIC [9]: 128 mg/L (≈ 287 µM)
MIC [10]: 0.25 mg/L (≈ 0.56 µM)
MIC [11]: > 128 mg/L
MIC [12]: > 128 mg/L
MIC [13]: > 128 mg/L
MIC [14]: > 128 mg/L
MIC [15]: > 128 mg/L
MIC [16]: > 128 mg/L
MIC [17]: > 128 mg/L
MIC [18]: > 128 mg/L
MIC [19]: 1 mg/L (≈ 2.24 µM)
MIC [20]: > 128 mg/L
MIC [21]: 64 mg/L (≈ 143 µM)
MIC [22]: 64 mg/L (≈ 143 µM)
MIC [23]: > 128 mg/L
MIC [24]: > 128 mg/L
MIC [25]: 64 mg/L (≈ 143 µM)

CCO/N=C1\CN(c2c(F)cc3c(=O)c(C(=O)O)cn(CCF)c3c2F)CC1/C(N)=N\O (stereo not given)
MIC [1]: 0.5 mg/L (≈ 1.1 µM)
MIC [2]: 0.5 mg/L (≈ 1.1 µM)
MIC [3]: 0.5 mg/L (≈ 1.1 µM)
MIC [4]: 4 mg/L (≈ 8.78 µM)
MIC [5]: 0.5 mg/L (≈ 1.1 µM)
MIC [6]: 0.5 mg/L (≈ 1.1 µM)
MIC [7]: 0.5 mg/L (≈ 1.1 µM)
MIC [8]: 0.5 mg/L (≈ 1.1 µM)
MIC [9]: 4 mg/L (≈ 8.78 µM)
MIC [10]: 0.5 mg/L (≈ 1.1 µM)
MIC [11]: > 128 mg/L
MIC [12]: > 128 mg/L
MIC [13]: 4 mg/L (≈ 8.78 µM)
MIC [14]: > 128 mg/L
MIC [15]: 128 mg/L (≈ 281 µM)
MIC [16]: > 128 mg/L
MIC [17]: > 128 mg/L
MIC [18]: > 128 mg/L
MIC [19]: 4 mg/L (≈ 8.78 µM)
MIC [20]: > 128 mg/L
MIC [21]: 8 mg/L (≈ 17.6 µM)
MIC [22]: 16 mg/L (≈ 35.1 µM)
MIC [23]: > 128 mg/L
MIC [24]: > 128 mg/L
MIC [25]: 16 mg/L (≈ 35.1 µM)
